Holding throughout (details): stereoisomer not certain
One test deals with T1, UniProt Q8VG27.
T1 sequence (whole entry): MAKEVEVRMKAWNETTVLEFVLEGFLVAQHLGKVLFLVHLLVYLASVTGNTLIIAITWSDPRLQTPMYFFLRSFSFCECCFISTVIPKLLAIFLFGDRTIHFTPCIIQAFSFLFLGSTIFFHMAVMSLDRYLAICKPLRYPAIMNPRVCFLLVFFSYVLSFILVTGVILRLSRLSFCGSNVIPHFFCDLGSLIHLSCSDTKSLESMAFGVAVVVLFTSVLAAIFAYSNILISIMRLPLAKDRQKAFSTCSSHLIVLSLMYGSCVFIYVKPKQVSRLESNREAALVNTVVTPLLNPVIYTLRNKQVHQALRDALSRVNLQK
An outline of the steps: (§1)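 Assay methods differ from source to source, frequently being transient luciferase assays in mammalian cell lines. For each receptor–molecule pair, the label responsive (active) applies when the original authors judged the measured signal statistically different from baseline, and non-responsive (inactive) applies otherwise.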

Another test has as its target T2, UniProt Q8VG49.
T2 sequence (whole entry): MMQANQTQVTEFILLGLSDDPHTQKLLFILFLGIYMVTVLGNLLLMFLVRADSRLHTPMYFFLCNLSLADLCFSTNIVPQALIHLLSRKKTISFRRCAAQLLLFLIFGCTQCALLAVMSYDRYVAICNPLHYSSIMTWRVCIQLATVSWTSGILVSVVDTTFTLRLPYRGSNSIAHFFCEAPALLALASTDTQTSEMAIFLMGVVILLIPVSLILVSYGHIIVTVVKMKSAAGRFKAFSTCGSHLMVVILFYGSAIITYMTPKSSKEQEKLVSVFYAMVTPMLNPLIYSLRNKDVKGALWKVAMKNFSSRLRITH
In outline:
as §1

The next test addresses T3, UniProt Q8VG53.
T3 sequence (whole entry): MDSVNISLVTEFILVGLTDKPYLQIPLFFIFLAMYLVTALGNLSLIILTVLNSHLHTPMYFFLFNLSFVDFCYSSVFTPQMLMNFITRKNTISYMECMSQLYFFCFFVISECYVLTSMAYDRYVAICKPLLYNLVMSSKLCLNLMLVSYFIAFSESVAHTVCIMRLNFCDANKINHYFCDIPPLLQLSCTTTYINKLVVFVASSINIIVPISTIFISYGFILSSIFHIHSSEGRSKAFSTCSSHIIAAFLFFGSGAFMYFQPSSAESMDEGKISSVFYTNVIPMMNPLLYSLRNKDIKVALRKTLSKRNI
An outline of the steps:
as §1

A further test concerns the target T4, UniProt Q8VG64.
T4 sequence (whole entry): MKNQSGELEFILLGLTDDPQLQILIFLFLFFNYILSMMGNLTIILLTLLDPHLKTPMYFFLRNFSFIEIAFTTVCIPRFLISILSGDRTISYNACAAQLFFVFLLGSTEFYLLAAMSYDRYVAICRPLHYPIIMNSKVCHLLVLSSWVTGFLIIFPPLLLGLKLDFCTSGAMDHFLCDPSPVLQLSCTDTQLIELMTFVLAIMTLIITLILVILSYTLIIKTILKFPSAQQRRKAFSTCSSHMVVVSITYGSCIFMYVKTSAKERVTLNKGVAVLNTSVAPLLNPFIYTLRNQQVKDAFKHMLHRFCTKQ
In outline:
as §1

A further test has as its target T5, UniProt Q8VG77.
T5 sequence (whole entry): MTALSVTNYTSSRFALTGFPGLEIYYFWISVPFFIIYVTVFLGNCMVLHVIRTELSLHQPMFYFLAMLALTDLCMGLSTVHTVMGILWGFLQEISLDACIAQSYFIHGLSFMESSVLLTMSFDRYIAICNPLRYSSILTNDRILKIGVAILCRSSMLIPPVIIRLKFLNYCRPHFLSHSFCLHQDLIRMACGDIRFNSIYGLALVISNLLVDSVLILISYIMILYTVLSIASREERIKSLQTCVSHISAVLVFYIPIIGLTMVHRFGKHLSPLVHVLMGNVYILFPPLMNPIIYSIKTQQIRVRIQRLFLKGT
In outline:
as §1

Another test concerns the target T6, UniProt Q8VG96.
T6 sequence (whole entry): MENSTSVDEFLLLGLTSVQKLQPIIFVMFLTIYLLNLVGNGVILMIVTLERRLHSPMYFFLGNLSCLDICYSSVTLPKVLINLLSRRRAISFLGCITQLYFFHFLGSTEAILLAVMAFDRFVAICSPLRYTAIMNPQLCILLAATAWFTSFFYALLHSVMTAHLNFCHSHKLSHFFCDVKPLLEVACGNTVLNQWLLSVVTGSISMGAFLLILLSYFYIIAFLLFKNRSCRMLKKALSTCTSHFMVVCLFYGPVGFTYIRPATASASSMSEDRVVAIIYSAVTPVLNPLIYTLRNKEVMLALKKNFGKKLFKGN
An outline of the steps:
as §1

A further test concerns the target T7, UniProt Q8VGB9.
T7 sequence (whole entry): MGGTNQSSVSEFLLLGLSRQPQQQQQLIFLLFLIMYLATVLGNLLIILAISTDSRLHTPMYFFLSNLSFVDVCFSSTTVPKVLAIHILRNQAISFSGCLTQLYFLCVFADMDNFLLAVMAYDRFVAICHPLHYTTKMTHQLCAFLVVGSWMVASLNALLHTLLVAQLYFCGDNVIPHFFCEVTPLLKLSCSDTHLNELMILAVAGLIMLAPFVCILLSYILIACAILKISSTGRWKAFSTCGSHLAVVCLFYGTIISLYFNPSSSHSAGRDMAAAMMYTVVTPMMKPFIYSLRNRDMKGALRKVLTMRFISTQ
In outline:
as §1

The target of another test is T8, UniProt Q8VGC6.
T8 sequence (whole entry): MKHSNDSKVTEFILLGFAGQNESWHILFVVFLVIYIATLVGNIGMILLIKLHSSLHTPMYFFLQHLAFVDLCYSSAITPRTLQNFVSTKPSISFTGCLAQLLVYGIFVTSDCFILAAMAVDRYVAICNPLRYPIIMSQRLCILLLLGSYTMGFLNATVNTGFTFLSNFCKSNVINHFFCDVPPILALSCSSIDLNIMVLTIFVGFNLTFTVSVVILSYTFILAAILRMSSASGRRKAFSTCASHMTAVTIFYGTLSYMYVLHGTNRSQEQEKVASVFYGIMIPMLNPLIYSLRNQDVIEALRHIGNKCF
An outline of the steps: as §1

In another test the target is T9, UniProt Q8VGD7.
T9 sequence (whole entry): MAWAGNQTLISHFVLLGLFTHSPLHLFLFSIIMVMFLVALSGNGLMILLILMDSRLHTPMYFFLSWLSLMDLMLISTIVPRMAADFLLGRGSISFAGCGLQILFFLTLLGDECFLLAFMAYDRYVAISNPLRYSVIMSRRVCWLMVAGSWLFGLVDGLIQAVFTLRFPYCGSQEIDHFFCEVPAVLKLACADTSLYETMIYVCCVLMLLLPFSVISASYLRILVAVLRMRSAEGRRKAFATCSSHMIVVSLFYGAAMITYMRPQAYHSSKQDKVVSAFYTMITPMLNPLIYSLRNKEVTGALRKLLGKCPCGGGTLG
In outline:
as §1

For another test, the target named is T10, UniProt Q8VGH1.
T10 sequence (whole entry): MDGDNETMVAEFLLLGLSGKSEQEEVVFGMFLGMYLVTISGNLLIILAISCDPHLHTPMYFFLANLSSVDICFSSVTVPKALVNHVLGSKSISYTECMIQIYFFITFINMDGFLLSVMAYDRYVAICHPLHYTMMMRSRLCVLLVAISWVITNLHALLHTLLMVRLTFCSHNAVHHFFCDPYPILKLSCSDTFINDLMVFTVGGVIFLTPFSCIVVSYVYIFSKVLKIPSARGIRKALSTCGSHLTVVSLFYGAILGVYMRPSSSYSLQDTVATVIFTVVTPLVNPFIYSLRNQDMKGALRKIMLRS
An outline of the steps: as §1

The target in a further test is T11, UniProt Q8VGJ1.
T11 sequence (whole entry): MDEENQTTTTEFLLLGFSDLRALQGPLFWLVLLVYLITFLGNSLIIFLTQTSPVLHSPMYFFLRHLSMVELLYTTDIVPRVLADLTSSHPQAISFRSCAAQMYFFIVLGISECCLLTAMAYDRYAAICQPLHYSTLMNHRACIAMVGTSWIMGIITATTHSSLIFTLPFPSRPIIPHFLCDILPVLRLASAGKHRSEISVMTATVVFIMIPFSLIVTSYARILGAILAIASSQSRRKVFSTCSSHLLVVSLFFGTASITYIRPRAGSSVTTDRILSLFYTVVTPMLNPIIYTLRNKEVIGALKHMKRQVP
In outline: as §1

A further test deals with T12, UniProt Q8VGJ3.
T12 sequence (whole entry): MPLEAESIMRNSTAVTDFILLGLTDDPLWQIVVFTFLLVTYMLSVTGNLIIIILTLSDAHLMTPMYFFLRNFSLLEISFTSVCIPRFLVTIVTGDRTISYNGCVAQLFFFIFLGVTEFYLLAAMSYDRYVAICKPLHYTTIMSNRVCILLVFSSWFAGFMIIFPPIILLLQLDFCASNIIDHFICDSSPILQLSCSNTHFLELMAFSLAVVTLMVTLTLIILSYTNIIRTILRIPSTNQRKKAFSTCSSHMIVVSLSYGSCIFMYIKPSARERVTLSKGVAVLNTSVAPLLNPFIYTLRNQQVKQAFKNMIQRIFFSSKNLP
An outline of the steps: as §1

For a further test, the target named is T13, UniProt Q8VGJ5.
T13 sequence (whole entry): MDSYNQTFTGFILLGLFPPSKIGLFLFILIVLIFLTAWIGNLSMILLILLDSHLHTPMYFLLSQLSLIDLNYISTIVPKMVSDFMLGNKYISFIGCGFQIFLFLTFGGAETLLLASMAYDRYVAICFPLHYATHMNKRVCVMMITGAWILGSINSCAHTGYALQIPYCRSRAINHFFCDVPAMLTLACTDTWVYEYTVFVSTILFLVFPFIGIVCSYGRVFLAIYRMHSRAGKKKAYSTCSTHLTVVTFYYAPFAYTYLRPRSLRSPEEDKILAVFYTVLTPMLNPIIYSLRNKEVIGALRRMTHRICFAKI
In outline: as §1

The next test concerns the target T14, UniProt Q8VGL0.
T14 sequence (whole entry): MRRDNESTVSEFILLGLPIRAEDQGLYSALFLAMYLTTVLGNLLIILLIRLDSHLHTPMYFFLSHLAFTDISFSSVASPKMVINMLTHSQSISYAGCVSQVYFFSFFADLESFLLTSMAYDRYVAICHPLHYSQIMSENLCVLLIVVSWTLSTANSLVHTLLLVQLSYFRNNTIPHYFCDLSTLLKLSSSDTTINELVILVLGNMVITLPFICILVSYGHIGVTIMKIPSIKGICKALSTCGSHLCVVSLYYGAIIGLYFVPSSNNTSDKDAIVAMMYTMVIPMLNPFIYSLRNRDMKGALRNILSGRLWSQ
In outline: as §1

The next test has as its target T15, UniProt Q8VGL7.
T15 sequence (whole entry): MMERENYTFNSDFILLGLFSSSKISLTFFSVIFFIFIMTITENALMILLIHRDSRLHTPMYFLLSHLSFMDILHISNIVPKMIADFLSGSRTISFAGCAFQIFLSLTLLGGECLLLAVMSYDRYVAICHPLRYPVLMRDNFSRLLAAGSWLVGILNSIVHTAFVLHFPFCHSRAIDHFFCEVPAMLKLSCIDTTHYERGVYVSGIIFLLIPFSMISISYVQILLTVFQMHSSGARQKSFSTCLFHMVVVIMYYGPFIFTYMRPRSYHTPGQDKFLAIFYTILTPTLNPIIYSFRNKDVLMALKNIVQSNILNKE
In outline:
as §1

The structures appear in SMILES notation.

`CCC(=O)C(=O)CC`: the “odorant receptor agonist call” value in the test with UniProt Q8VG27, with UniProt Q8VG49, with UniProt Q8VG53, with UniProt Q8VG64, with UniProt Q8VG77 and with UniProt Q8VG96 was “inactive” each time. Besides, the “odorant receptor agonist call” value in the test with UniProt Q8VGC6, in the test with UniProt Q8VGD7, with UniProt Q8VGH1, with UniProt Q8VGJ1, in the test with UniProt Q8VGJ3 and with UniProt Q8VGJ5 was “inactive” in each case. Further, the “odorant receptor agonist call” value with UniProt Q8VGL0 and with UniProt Q8VGL7 was “inactive” in each case. In addition, in the test with UniProt Q8VGB9, the “odorant receptor agonist call” value is “active”.

Turning to `CCCCCCCCS`, the “odorant receptor agonist call” value with UniProt Q8VG27, in the test with UniProt Q8VG49, in the test with UniProt Q8VG53, with UniProt Q8VG64, in the test with UniProt Q8VG77 and with UniProt Q8VG96 was “inactive” each time. In addition, the “odorant receptor agonist call” value in the test with UniProt Q8VGB9, with UniProt Q8VGD7, with UniProt Q8VGH1, in the test with UniProt Q8VGJ1, with UniProt Q8VGJ3 and with UniProt Q8VGJ5 was “inactive” throughout. The “odorant receptor agonist call” value in the test with UniProt Q8VGL0 and in the test with UniProt Q8VGL7 was “inactive” throughout. Further, the “odorant receptor agonist call” value in the test with UniProt Q8VGC6 is “active”.

`CCCCCCCCCCO`: the “odorant receptor agonist call” value with UniProt Q8VG27, with UniProt Q8VG49, with UniProt Q8VG53, with UniProt Q8VG64, in the test with UniProt Q8VG77 and with UniProt Q8VG96 was “inactive” in each case. For the same compound, the “odorant receptor agonist call” value in the test with UniProt Q8VGB9, in the test with UniProt Q8VGD7, with UniProt Q8VGH1, with UniProt Q8VGJ1, with UniProt Q8VGJ3 and in the test with UniProt Q8VGJ5 was “inactive” each time. The “odorant receptor agonist call” value in the test with UniProt Q8VGL0 and with UniProt Q8VGL7 was “inactive” in each case. Moreover, the “odorant receptor agonist call” value with UniProt Q8VGC6 is “active”.

In the case of `C=C(C)C1CCC(C)C(=O)C1` (stereo not given), the “odorant receptor agonist call” value with UniProt Q8VG27, in the test with UniProt Q8VG49, with UniProt Q8VG53, with UniProt Q8VG64, with UniProt Q8VG77 and with UniProt Q8VG96 was “inactive” each time. Further, the “odorant receptor agonist call” value in the test with UniProt Q8VGB9, with UniProt Q8VGD7, in the test with UniProt Q8VGH1, with UniProt Q8VGJ1, in the test with UniProt Q8VGJ3 and with UniProt Q8VGL7 was “inactive” in each case. Moreover, the “odorant receptor agonist call” value in the test with UniProt Q8VGC6, with UniProt Q8VGJ5 and in the test with UniProt Q8VGL0 was “active” throughout.
